Laboratory results reported in ChEMBL document CHEMBL3085648, “Enhancement of kinase selectivity in a potent class of arylamide FMS inhibitors” (Bioorg Med Chem Lett, 2013).
pIC50: −log10 of the molar value.

Assays:
[1] = biological target: T1, Macrophage colony-stimulating factor 1 receptor (Mus musculus, UniProt P09581); assay: Inhibition of FMS in mouse BMDM cells; format: cell-based
T1 sequence (P09581 whole entry): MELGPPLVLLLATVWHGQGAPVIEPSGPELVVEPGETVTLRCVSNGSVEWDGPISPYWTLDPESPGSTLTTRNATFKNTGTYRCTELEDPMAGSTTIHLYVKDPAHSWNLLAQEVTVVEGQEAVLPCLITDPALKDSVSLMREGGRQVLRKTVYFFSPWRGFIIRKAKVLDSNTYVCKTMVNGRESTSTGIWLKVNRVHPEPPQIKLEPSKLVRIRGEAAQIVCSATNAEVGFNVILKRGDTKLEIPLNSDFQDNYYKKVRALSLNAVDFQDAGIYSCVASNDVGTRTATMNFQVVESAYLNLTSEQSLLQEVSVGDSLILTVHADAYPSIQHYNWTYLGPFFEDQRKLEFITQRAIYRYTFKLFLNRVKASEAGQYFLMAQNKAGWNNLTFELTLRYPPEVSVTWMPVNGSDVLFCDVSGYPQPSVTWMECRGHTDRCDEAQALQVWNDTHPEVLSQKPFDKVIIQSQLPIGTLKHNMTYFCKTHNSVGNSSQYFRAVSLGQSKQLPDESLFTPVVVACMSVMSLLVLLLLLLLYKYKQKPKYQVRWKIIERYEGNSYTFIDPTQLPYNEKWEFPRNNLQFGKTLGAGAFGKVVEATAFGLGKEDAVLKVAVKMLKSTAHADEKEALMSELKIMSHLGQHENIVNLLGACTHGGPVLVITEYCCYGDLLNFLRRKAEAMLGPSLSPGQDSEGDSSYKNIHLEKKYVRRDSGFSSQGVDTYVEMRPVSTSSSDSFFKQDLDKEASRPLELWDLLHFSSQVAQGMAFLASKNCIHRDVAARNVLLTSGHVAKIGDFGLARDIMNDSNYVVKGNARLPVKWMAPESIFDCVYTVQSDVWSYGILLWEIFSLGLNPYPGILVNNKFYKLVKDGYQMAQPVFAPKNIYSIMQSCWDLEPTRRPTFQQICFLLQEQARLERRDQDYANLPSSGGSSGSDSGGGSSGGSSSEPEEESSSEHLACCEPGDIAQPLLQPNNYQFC

[2] = Metabolic stability in human liver microsomes assessed as compound remaining after 10 mins; format: ADME; settings: liver microsomes, read-out: Stability
Summary of the method: (§1)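 Compound was incubated with human, mouse or rat liver microsomal preparations. Stability is the percent of compound remaining after 10 min.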

[3] = Metabolic stability in rat liver microsomes assessed as compound remaining after 10 mins; format: ADME; settings: read-out: Stability; summary of the method: as §1
[4] = Metabolic stability in mouse liver microsomes assessed as compound remaining after 10 mins; format: ADME, Microsome; settings: for remaining at 10 min: liver microsomes, read-out: Stability; summary of the method: as §1
[5] = biological target: Mast/stem cell growth factor receptor Kit (Homo sapiens, UniProt P10721); assay: Inhibition of KIT (unknown origin)
Mus musculus [6] = assay: Inhibition of CSF-1-induced c-fos gene expression in mouse spleen at 30 mg/kg, po after 6 hrs; format: functional
Summary of the method: (§2)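 In the mouse pharmacodynamic model, compound was given orally. Spleen c-fos mRNA induced by an iv injection of CSF-1 was measured 6 or 8 h after dosing.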

Mo7e = assay: Selectivity ratio of IC50 for KIT in human Mo7e cells to IC50 for FMS in mouse BMDM cells; format: cell-based
Summary of the method: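 Cellular selectivity was calculated as Mo7e IC50 divided by BMDM IC50. Mo7e IC50 came from SCF-dependent proliferation of Mo7e leukemia cells. BMDM IC50 came from proliferation of murine bone marrow-derived macrophages.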

Mus musculus [7] = assay: Inhibition of CSF-1-induced c-fos gene expression in mouse spleen at 40 mg/kg, po after 6 hrs; format: functional; summary of the method: as §2

Mast/stem cell growth factor receptor Kit, sequence (P10721 whole entry): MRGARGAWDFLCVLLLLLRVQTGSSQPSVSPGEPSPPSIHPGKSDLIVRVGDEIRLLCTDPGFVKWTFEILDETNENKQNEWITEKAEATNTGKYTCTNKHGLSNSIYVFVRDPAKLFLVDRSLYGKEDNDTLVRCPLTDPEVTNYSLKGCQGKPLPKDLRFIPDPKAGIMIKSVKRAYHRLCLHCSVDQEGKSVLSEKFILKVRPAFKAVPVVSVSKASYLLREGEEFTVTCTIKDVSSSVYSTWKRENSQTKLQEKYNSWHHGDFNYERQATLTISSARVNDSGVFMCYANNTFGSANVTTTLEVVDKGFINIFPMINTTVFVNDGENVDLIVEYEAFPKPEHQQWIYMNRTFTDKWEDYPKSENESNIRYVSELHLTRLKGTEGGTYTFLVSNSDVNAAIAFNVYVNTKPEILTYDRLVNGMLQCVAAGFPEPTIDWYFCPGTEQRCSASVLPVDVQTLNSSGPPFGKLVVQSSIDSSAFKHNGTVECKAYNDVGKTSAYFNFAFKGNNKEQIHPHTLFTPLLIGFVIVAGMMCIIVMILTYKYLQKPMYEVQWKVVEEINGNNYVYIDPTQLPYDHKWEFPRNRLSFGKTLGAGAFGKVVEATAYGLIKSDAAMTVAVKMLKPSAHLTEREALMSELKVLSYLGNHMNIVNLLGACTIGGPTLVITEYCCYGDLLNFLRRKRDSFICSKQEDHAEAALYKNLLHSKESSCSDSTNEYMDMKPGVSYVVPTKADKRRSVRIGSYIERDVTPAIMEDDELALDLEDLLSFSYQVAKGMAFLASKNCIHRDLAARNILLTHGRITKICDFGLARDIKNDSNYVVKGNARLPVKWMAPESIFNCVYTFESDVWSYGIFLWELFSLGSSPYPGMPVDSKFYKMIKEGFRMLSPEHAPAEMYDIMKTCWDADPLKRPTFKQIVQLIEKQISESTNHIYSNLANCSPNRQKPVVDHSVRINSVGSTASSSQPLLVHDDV

Structure (SMILES) | pIC50 [1] | remaining at 10 min [2] | remaining at 10 min [3] | remaining at 10 min [4] | other results
CC1(C)CC=C(c2cc(C(N)=O)ccc2NC(=O)c2nc(C#N)c[nH]2)CC1 | 7.49 | – | – | – | –
N#Cc1cnc(C(=O)Nc2ccc(CCS(=O)(=O)NN)cc2C2=CCCCC2)[nH]1 | 7.64 | – | – | – | –
N#Cc1c[nH]c(C(=O)Nc2ccc(CCS(=O)(=O)N3CCOCC3)cc2C2=CCCCC2)n1 | – | 118% | 4% | 93% | –
CC1(C)CC=C(c2cc(C(C)(C)NCCS(C)(=O)=O)ccc2NC(=O)c2nc(C#N)c[nH]2)CC1 | – | 93% | 28% | 62% | –
CC(C)(O)Cc1ccc(NC(=O)c2nc(C#N)c[nH]2)c(C2=CCCCC2)c1 | 7.49 | 66% | 47% | 61% | –
CC1(C)CC=C(c2cc(C(C)(C)NCCN3CCOCC3)ccc2NC(=O)c2nc(C#N)c[nH]2)CC1 | 8.24 | 82% | 90% | 62% | pIC50 [5]: 7.04; inhibition in vivo at 30 mg/kg (Mus musculus [6]): 14%
N#Cc1cnc(C(=O)Nc2ccc(S(N)(=O)=O)cc2C2=CCCCC2)[nH]1 | < 6.82 | – | – | – | –
CC1(C)CC=C(c2cc(C(C)(C)OCCN3CCOCC3)ccc2NC(=O)c2nc(C#N)c[nH]2)CC1 | – | 38% | 44% | 93% | pIC50 [5]: 7.24
CC1(C)CC=C(c2cc(Cc3nnn[nH]3)ccc2NC(=O)c2ncc(C#N)[nH]2)CC1 | < 7.00 | – | – | – | –
CC1(C)CC=C(c2cc(CN3CCN(CCO)CC3)ccc2NC(=O)c2nc(C#N)c[nH]2)CC1 | – | 101% | 2% | 79% | –
N#Cc1cnc(C(=O)Nc2ccc(Cc3nnn[nH]3)cc2C2=CCCCC2)[nH]1 | < 6.52 | – | – | – | –
CC1(C)CC=C(c2cc(-c3nnn[nH]3)ccc2NC(=O)c2ncc(C#N)[nH]2)CC1 | < 6.52 | – | – | – | –
N#Cc1cnc(C(=O)Nc2ccc(CCO)cc2C2=CCCCC2)[nH]1 | 7.40 | 7% | 3% | 3% | –
CC1(C)CC=C(c2cc(C(C)(C)NCCO)ccc2NC(=O)c2nc(C#N)c[nH]2)CC1 | 8.11 | – | – | – | Ratio IC50 (Mo7e): 32
CC1(C)CC=C(c2cc(S(C)(=O)=O)ccc2NC(=O)c2nc(C#N)c[nH]2)CC1 | 7.23 | – | – | – | –
CC1(C)CC=C(c2cc(C(=O)O)ccc2NC(=O)c2nc(C#N)c[nH]2)CC1 | < 6.52 | – | – | – | –
N#Cc1c[nH]c(C(=O)Nc2ccc(C(N)=O)cc2C2=CCCCC2)n1 | 7.47 | – | – | – | –
N#Cc1cnc(C(=O)Nc2ccc(CCN3CCOCC3)cc2C2=CCCCC2)[nH]1 | 8.74 | 46% | – | 2% | –
N#Cc1c[nH]c(C(=O)Nc2ccc(S(=O)(=O)N3CCOCC3)cc2C2=CCCCC2)n1 | 6.68 | – | – | – | –
N#Cc1cnc(C(=O)Nc2ccc(CN3CCOCC3)cc2C2=CCCCC2)[nH]1 | 7.70 | 71% | – | 5% | –
CC1(C)CC=C(c2cc(CCS(=O)(=O)NN)ccc2NC(=O)c2nc(C#N)c[nH]2)CC1 | 7.68 | – | – | – | –
CN(C)CC(=O)N1CCC(c2ccc(NC(=O)c3nc(C#N)c[nH]3)c(C3=CCCCC3)c2)CC1 | – | – | 77% | – | Ratio IC50 (Mo7e): 15

Structure (SMILES) | pIC50 [1] | remaining at 10 min [2] | remaining at 10 min [3] | remaining at 10 min [4] | other results
CN1CCN(C(C)(C)c2ccc(NC(=O)c3ncc(C#N)[nH]3)c(C3=CCC(C)(C)CC3)c2)CC1 | – | 103% | 16% | 110% | inhibition in vivo at 40 mg/kg (Mus musculus [7]): 0%
CC1(C)CC=C(c2cc(CCN3CCOCC3)ccc2NC(=O)c2ncc(C#N)[nH]2)CC1 | – | 66% | – | 49% | –
CC1(C)CC=C(c2cc(C(C)(C)N3CCOCC3)ccc2NC(=O)c2nc(C#N)c[nH]2)CC1 | 7.77 | – | – | – | –
COCCN(C)C(C)(C)c1ccc(NC(=O)c2nc(C#N)c[nH]2)c(C2=CCC(C)(C)CC2)c1 | – | 11% | 13% | – | –
COCCNC(C)(C)c1ccc(NC(=O)c2nc(C#N)c[nH]2)c(C2=CCC(C)(C)CC2)c1 | – | 79% | 78% | 50% | pIC50 [5]: 7.38
CN(C)C(=O)c1ccc(NC(=O)c2nc(C#N)c[nH]2)c(C2=CCC(C)(C)CC2)c1 | 6.89 | – | – | – | –
N#Cc1c[nH]c(C(=O)Nc2ccc(CCC(=O)O)cc2C2=CCCCC2)n1 | – | 83% | 19% | – | –
CC1(C)CC=C(c2cc(CC(=O)NCCCO)ccc2NC(=O)c2ncc(C#N)[nH]2)CC1 | < 7.00 | – | – | – | –
COCCN1CCN(C(C)(C)c2ccc(NC(=O)c3nc(C#N)c[nH]3)c(C3=CCC(C)(C)CC3)c2)CC1 | – | 72% | 40% | 73% | pIC50 [5]: 6.68
CC1(C)CC=C(c2cc(C(C)(C)O)ccc2NC(=O)c2nc(C#N)c[nH]2)CC1 | 7.60 | 110% | 96% | – | Stability ([4]; microsomes, 10 min): 124%
CC1(C)CC=C(c2cc(C(C)(C)OCCN3CCCC3)ccc2NC(=O)c2nc(C#N)c[nH]2)CC1 | – | – | – | – | pIC50 [5]: 7.60
CC1(C)CC=C(c2cc(CCO)ccc2NC(=O)c2ncc(C#N)[nH]2)CC1 | 7.74 | 74% | – | 41% | –
CC1(C)CC=C(c2cc(S(N)(=O)=O)ccc2NC(=O)c2nc(C#N)c[nH]2)CC1 | < 6.82 | – | – | – | –
CC1(C)CC=C(c2cc(C(C)(C)N3CCS(=O)(=O)CC3)ccc2NC(=O)c2nc(C#N)c[nH]2)CC1 | – | 112% | 98% | 84% | pIC50 [5]: 6.60; inhibition in vivo at 30 mg/kg (Mus musculus [6]): 8%
CN(CCS(C)(=O)=O)C(C)(C)c1ccc(NC(=O)c2nc(C#N)c[nH]2)c(C2=CCC(C)(C)CC2)c1 | 7.68 | – | – | – | –
CC1(C)CC=C(c2cc(CCS(N)(=O)=O)ccc2NC(=O)c2nc(C#N)c[nH]2)CC1 | 7.07 | 109% | 5% | – | –
CC(O)c1ccc(NC(=O)c2ncc(C#N)[nH]2)c(C2=CCC(C)(C)CC2)c1 (stereo unspecified) | < 6.82 | – | – | – | –
CC1(C)CC=C(c2cc(C(C)(C)CO)ccc2NC(=O)c2nc(C#N)c[nH]2)CC1 | 7.48 | – | – | – | –
CN(C)CCOC(C)(C)c1ccc(NC(=O)c2ncc(C#N)[nH]2)c(C2=CCC(C)(C)CC2)c1 | – | 104% | 39% | – | –
CCN1CCN(C(C)(C)c2ccc(NC(=O)c3nc(C#N)c[nH]3)c(C3=CCC(C)(C)CC3)c2)CC1 | – | 108% | 32% | 84% | pIC50 [5]: 7.30
N#Cc1c[nH]c(C(=O)Nc2ccc(CCS(N)(=O)=O)cc2C2=CCCCC2)n1 | 7.27 | – | – | – | –
